# Measurements of several laboratories.
# Each line is one published result; the experiments were not run side by side.
# Target: NUAK family SNF1-like kinase 1 (NUAK1, Homo sapiens, UniProt O60285)
# Sequence (O60285 1-661, as in one of the studies): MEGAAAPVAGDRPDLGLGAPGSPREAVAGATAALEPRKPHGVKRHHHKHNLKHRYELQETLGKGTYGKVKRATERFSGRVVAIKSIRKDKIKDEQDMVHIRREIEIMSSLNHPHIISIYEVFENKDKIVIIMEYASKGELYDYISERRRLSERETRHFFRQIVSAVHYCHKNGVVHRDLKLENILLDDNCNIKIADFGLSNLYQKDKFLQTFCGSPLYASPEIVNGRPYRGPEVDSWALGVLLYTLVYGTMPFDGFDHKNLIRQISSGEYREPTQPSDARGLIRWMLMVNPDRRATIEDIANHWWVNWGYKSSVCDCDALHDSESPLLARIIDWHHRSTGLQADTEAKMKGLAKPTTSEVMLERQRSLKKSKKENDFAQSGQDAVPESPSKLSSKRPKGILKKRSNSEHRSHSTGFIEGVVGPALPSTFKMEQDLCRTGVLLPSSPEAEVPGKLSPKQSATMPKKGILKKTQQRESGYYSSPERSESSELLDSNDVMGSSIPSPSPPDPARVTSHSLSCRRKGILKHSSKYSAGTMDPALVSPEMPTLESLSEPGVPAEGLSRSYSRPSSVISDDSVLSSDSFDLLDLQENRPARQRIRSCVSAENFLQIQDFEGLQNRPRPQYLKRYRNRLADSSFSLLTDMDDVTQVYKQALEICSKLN
Compound,assay,setting,measurement,value
Cc1nn(C)cc1-c1nc2c(N3CCN(Cc4ccc(Cl)cc4)CC3)c(Cl)cnc2[nH]1,"binding, competition with immobilised ligand",1 µM,remaining binding,9.6%
C#Cc1n[nH]c2c(-c3cn([C@@H](C)c4ccccc4)c(=O)[nH]c3=O)cc(F)cc12,"enzyme activity, inhibitor",0.1 µM,inhibition,0.4%
Cn1cncc1[C@](O)(COc1ccc(C#N)cc1-c1ccc(OC(F)(F)F)cc1)c1ccc(C#N)cc1,"cell-free assay, competition with immobilised ligand",1 µM,remaining binding,81%
CC(C)(C)c1cc(C=C(C#N)C#N)cc(Br)c1O,"enzyme activity, inhibitor",0.5 µM,remaining activity,95.4%
Cn1cc(-c2cccc(N3CCc4c(sc5c4CC(C)(C)C5)C3=O)c2CO)cc(Nc2ccncn2)c1=O,"enzyme activity, inhibitor",1 µM,inhibition,14%
Nc1ncc(-c2nc(N3CCOCC3)nc(N3CCOCC3)n2)c(C(F)F)n1,"binding, competition with immobilised ligand",10 µM,remaining binding,94%
O=c1[nH]c2ccccc2n1C1CCN(Cc2ccc(-c3[nH]c4cc5ncnc5cc4nc3-c3ccccc3)cc2)CC1,cell-free assay,0.5 µM,remaining signal,103%
N#CC1(c2ccccn2)CCN(Cc2cc(C(=O)O)c(=O)n3ccccc23)CC1,"cell-free assay, competition with immobilised ligand",1 µM,remaining binding,98%
Cn1cc(-c2cc(F)cc(N3CCn4c(cc5c4CCCC5)C3=O)c2CO)cc(Nc2ccc(N3CCN(C4COC4)CC3)cn2)c1=O,"enzyme activity, inhibitor",0.1 µM,inhibition,17%
COc1ncccc1-c1cnn2ccc(N3CCN(C(=O)OC(C)C)CC3)nc12,"binding, competition with immobilised ligand",1 µM,remaining binding,65%
C#Cc1n[nH]c2c(-c3cn([C@@H](C)c4ccccn4)c(=O)[nH]c3=O)cc(F)cc12,"enzyme activity, inhibitor",0.1 µM,inhibition,3.3%
